In ChEMBL document CHEMBL1122642, “Biomimetic approach to potential benzodiazepine receptor agonists and antagonists” (J Med Chem, 1984):
pKd, pKi: −log10 of the molar value.

Legend:
[1] = biological target: GABA-A receptor; anion channel; assay: In vitro inhibition of [3H]diazepam binding to rat cerebral cortical membrane benzodiazepine receptors
Procedure, shortened: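 Thrice-washed rat cerebral cortex membranes in 50 mM Tris-HCl pH 7.4 (0.5–0.6 mg/mL protein), incubated 30 min at 4 °C with 2 nM [3H]diazepam plus test compound. Stopped with ice-cold Tris, then GF/B filtration and scintillation counting. Nonspecific binding with 3 μM unlabeled diazepam or clonazepam.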

[2] = In vitro binding to GABA-A benzodiazepine receptor of rat cerebral cortical membranes
Procedure, shortened: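 Rat cerebral cortex homogenised in Tris-HCl (50 mM, pH 7.4), washed three times by centrifugation at 20000g, 4 °C, and resuspended at 0.5–0.6 mg protein/mL. Incubated with 2 nM [3H]diazepam, 30 min, 4 °C. Stopped with ice-cold buffer, GF/B filtered, scintillation counted. Nonspecific binding with 3 μM unlabelled diazepam or clonazepam. […] Mean of two experiments.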

Rattus norvegicus = species: Rattus norvegicus; assay: In vitro inhibition of [3H]diazepam binding to GABA-A benzodiazepine receptor of rat cerebral cortical membranes at 50 uM; type: cell membranes; conditions: Membrane

| SMILES | pKi [1] | also measured |
| --- | --- | --- |
| CC(=O)c1cc2c3ccccc3nc-2c[nH]1 | 7.24 |  |
| CCOC(=O)c1cc2c(cn1)[nH]c1ccccc12 | 9.00 |  |
| COC(=O)c1cc2c(cn1)[nH]c1ccccc12 [BETA-CCM] | 9.00 |  |
| CN1C(=O)CN=C(c2ccccc2)c2cc(Cl)ccc21 [DIAZEPAM] |  | pKd [2]: 5.25 |
| O=C(O)C1Cc2[nH]cnc2C(c2ccccc2)N1 (cis isomer) | < 4.30 |  |
| O=C(O)C1Cc2[nH]cnc2CN1 (configuration not stated) | < 4.30 |  |
| CC(=O)OCc1cc2c3ccccc3nc-2c[nH]1 | 3.12 |  |
| COC(=O)c1cc2[nH]cnc2cn1 | < 4.30 |  |
| COC(=O)c1cc2[nH]cnc2c(-c2ccccc2)n1 | 5.00 |  |
| O=C(O)C1Cc2cc(O)c(O)cc2CN1 (configuration not stated) | < 4.30 |  |
| OCc1cc2c3ccccc3nc-2c[nH]1 | 5.83 |  |
| Cc1ncc(CO)c(C2NCCc3ncn(C)c32)c1O (configuration not stated) | < 4.30 |  |
| COC(=O)C1Cc2[nH]cnc2C(c2c(CO)cnc(C)c2O)N1 (configuration not stated) | < 4.30 |  |
| COC(=O)C1Cc2[nH]cnc2C(c2ccccc2)N1 (trans isomer) | < 4.30 |  |
| COC(=O)C1Cc2c3n(c4ccccc24)C(=O)CCC3N1Cc1ccccc1 (configuration not stated) |  | Inhibition (Rattus norvegicus): 17% |
| O=c1ccc2nccc3c4ccccc4n1c23 [CANTHIN-6-ONE] | 5.00 |  |
| NC(=O)c1cc2c3ccccc3nc-2c[nH]1 | 7.17 |  |
| COC(=O)c1cc2cc(OC)c(OC)cc2cn1 | 5.00 |  |
| O=C1CCC2c3c(c4ccccc4n31)CCN2Cc1ccccc1 (configuration not stated) | 4.95 |  |
| COC(=O)C1Cc2ccccc2CN1 (configuration not stated) | < 4.30 |  |
| COC(=O)C1Cc2cc(OC)c(OC)cc2CN1 (configuration not stated) | 4.49 |  |
| COC(=O)c1cc2c3ccccc3n3c(=O)ccc(n1)c23 | 7.00 |  |
